Assay results as given in ChEMBL document CHEMBL1132193, “Fluorescent pseudo-peptide linear vasopressin antagonists: design, synthesis, and applications” (J Med Chem, 1999).
pKi: −log10 of the molar value. Where a SMILES comes first, the peptide text is derived from it. [ ]: non-standard residue; d: D form. The star is where a group is joined. X1 = O=C(Cc1ccc(O)cc1)*

Columns and labels:
Vasopressin V1a receptor = Vasopressin V1a receptor (Homo sapiens, UniProt P37288); test: Displacement of [125I]- HO-LVA from human Vasopressin V1a receptor in membranes of CHO cells; type: cell membranes
Summary of the method: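 CHO membranes expressing human V1a receptor (0.5–1 μg protein/assay), 50–70 pM [125I]HO-LVA. Incubated 1 h at 30 °C, equilibrium by 30 min. Competitor 1 pM to 10 μM; 1 μM unlabeled ligand defined nonspecific binding. Ki = IC50/(1+[*L]/Kd), nonlinear least-squares; at least three assays in triplicate.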

Vasopressin V1b receptor [1] = target: T1, Vasopressin V1b receptor (Homo sapiens, UniProt P47901); test: The inhibition constant (Ki(nM)) by displacement of [125I]- HO-LVA radiolabeled ligand using membranes of CHO cells of human Vasopressin V1b receptor; type: cell membranes
T1 sequence (P47901 whole entry): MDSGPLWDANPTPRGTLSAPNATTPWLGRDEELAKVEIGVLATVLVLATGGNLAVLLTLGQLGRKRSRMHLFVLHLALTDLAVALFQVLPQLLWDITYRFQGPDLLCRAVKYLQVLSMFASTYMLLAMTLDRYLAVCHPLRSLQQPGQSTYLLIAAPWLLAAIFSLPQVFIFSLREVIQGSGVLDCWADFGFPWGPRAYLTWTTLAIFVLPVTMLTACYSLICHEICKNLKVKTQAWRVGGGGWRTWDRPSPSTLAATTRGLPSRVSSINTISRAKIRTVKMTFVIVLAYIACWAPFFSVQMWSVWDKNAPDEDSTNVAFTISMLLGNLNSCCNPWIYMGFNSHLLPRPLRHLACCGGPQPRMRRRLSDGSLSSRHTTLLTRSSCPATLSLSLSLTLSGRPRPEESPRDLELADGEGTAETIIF
Summary of the method: (§1)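 Human V1b receptor in CHO cell membranes; competition against 1 nM [125I]HO-LVA. Membranes at 0.5–1 μg protein/assay, 1 h at 30 °C. Competitor spanned 1 pM to 10 μM; nonspecific binding with 1 μM unlabeled ligand. Ki = IC50/(1+[*L]/Kd) by nonlinear least-squares fit, ≥3 assays in triplicate.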

Vasopressin V2 receptor [2] = target: T2, Vasopressin V2 receptor (Homo sapiens, UniProt P30518); test: The inhibition constant (Ki(nM)) by displacement of [125I]- HO-LVA radiolabeled ligand using membranes of CHO cells of human Vasopressin V2 receptor; type: cell membranes
Oxytocin receptor = target: T3, Oxytocin receptor (Homo sapiens, UniProt P30559); test: The inhibition constant (Ki(nM)) by displacement of [125I]- HO-LVA radiolabeled ligand using membranes of CHO cells of human Oxytocin receptor; type: cell membranes
T3 sequence (P30559 whole entry): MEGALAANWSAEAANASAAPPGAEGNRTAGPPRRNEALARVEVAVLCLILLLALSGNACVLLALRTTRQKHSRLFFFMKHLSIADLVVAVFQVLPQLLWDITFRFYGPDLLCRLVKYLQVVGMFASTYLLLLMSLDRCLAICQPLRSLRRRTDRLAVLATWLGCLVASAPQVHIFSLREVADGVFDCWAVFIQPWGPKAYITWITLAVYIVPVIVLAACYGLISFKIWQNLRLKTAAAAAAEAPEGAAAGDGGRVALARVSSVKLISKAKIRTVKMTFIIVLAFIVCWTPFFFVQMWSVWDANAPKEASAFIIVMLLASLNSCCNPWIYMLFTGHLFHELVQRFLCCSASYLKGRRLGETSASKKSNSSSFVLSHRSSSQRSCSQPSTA

Vasopressin V2 receptor [3] = target: T2, Vasopressin V2 receptor; test: Compound was tested for its ability to of [125I]- HO-LVA radiolabeled ligand using membranes of CHO cells of human Vasopressin V2 receptor; type: cell-based
Vasopressin V1b receptor [4] = target: T1, Vasopressin V1b receptor; test: Compound was tested for its ability to displace [125I]- HO-LVA ligand from human Vasopressin V1b receptor in the membranes of CHO cells; type: cell membranes; summary of the method: as §1

T2 sequence (P30518 whole entry): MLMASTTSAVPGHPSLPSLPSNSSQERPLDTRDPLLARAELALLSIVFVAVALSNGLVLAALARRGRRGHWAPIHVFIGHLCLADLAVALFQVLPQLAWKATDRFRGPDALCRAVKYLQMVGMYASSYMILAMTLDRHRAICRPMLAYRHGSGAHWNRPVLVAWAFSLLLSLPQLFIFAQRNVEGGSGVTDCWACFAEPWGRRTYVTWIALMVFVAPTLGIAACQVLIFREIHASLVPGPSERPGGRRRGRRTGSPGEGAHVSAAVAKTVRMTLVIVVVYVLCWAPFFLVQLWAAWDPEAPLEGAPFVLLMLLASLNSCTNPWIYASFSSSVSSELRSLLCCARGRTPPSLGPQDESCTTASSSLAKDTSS
Chain of Vasopressin V1a receptor (P37288 whole entry): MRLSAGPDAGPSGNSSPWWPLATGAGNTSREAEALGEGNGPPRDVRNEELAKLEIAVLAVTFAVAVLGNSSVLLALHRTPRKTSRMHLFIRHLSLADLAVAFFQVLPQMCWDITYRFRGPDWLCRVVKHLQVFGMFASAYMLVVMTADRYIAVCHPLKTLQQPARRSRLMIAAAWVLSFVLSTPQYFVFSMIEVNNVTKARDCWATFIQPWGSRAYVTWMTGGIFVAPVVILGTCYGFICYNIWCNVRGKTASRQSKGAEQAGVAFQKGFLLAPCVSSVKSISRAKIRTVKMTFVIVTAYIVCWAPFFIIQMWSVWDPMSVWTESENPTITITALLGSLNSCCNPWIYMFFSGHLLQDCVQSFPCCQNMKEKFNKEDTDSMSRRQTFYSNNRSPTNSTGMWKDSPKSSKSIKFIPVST

| SMILES | pKi (Vasopressin V1a receptor) | pKi (Oxytocin receptor) | further results |
| --- | --- | --- | --- |
| COc1ccc(C[C@@H](NC(=O)Cc2ccccc2)C(=O)N[C@@H](Cc2ccccc2)C(=O)N[C@@H](CCC(N)=O)C(=O)N[C@@H](CC(N)=O)C(=O)N[C@@H](CCCN=C(N)N)C(=O)N2CCC[C@H]2C(=O)N[C@@H](CCCN=C(N)N)C(N)=O)cc1 | – | – | pKi (Vasopressin V1a receptor; cho): 9.10; pKi (Vasopressin V1b receptor [1]; cho): 8.03; pKi (Vasopressin V2 receptor [2]; cho): 6.55; pKi (Oxytocin receptor; cho): 8.96 |
| COc1ccc(C[C@@H](NC(=O)CCc2ccc(O)cc2)C(=O)N[C@@H](Cc2ccccc2)C(=O)N[C@@H](CCC(N)=O)C(=O)N[C@@H](CC(N)=O)C(=O)N[C@@H](CCCCNC(=O)c2ccc3c(c2)C2(OC3=O)c3ccc(N(C)C)cc3Oc3cc(N(C)C)ccc32)C(=O)N2CCC[C@H]2C(=O)N[C@@H](CCCNC(=N)N)C(N)=O)cc1 | 8.48 | – | – |
| COc1ccc(C[C@@H](NC(=O)CCc2ccc(O)cc2)C(=O)N[C@@H](Cc2ccccc2)C(=O)N[C@@H](CCC(N)=O)C(=O)N[C@@H](CC(N)=O)C(=O)N[C@@H](CCCCNC(=O)c2ccc3c(c2)C(=O)OC32c3ccc(N(C)C)cc3Oc3cc(N(C)C)ccc32)C(=O)N2CCC[C@H]2C(=O)N[C@@H](CCCNC(=N)N)C(N)=O)cc1 | 8.89 | – | – |
| CCN(CC)c1ccc2c(-c3ccccc3C(=O)N[C@H](Cc3ccc(OC)cc3)C(=O)N[C@@H](Cc3ccccc3)C(=O)N[C@@H](CCC(N)=O)C(=O)N[C@@H](CC(N)=O)C(=O)N[C@@H](CCCNC(=N)N)C(=O)N3CCC[C@H]3C(=O)N[C@@H](CCCNC(=N)N)C(=O)N[C@@H](Cc3ccc(O)cc3)C(N)=O)c3ccc(=[N+](CC)CC)cc-3oc2c1 | – | – | pKi (Vasopressin V1a receptor; cho): < 6.30 |
| COc1ccc(C[C@@H](NC(=O)CCc2ccc(O)cc2)C(=O)N[C@@H](Cc2ccccc2)C(=O)N[C@@H](CCC(N)=O)C(=O)N[C@@H](CC(N)=O)C(=O)N[C@@H](CCCCNC(=O)c2ccc3c(c2)C(=O)OC32c3ccc(O)cc3Oc3cc(O)ccc32)C(=O)N2CCC[C@H]2C(=O)N[C@@H](CCCNC(=N)N)C(N)=O)cc1 | 8.25 | – | – |
| COc1ccc(C[C@@H](NC(=O)CCc2ccc(O)cc2)C(=O)N[C@@H](Cc2ccccc2)C(=O)N[C@@H](CCC(N)=O)C(=O)N[C@@H](CC(N)=O)C(=O)N[C@@H](CCCNC(=N)N)C(=O)N2CCC[C@H]2C(=O)N[C@@H](CCCCNC(=O)c2ccc3c(c2)C(=O)OC32c3ccc(O)cc3Oc3cc(O)ccc32)C(N)=O)cc1 | 9.77 | 8.80 | pKi (Vasopressin V1b receptor [1]): 6.85; pKi (Vasopressin V2 receptor [2]): 5.04 |
| COc1ccc(C[C@@H](NC(=O)CCc2ccc(O)cc2)C(=O)N[C@@H](Cc2ccccc2)C(=O)N[C@@H](CCC(N)=O)C(=O)N[C@@H](CC(N)=O)C(=O)N[C@@H](CCCNC(=N)N)C(=O)N2CCC[C@H]2C(=O)N[C@@H](CCCCNC(=O)c2ccc3c(c2)C2(OC3=O)c3ccc(O)cc3Oc3cc(O)ccc32)C(N)=O)cc1 | 9.64 | – | – |
| COc1ccc(C[C@@H](NC(=O)CCc2ccc(O)cc2)C(=O)N[C@@H](Cc2ccccc2)C(=O)N[C@@H](CCC(N)=O)C(=O)N[C@@H](CC(N)=O)C(=O)N[C@@H](CCCNC(=N)N)C(=O)N2CCC[C@H]2C(=O)N[C@@H](CCCCNC(=O)c2ccc3c(c2)C2(OC3=O)c3ccc(N(C)C)cc3Oc3cc(N(C)C)ccc32)C(N)=O)cc1 | 9.77 | – | – |
| COc1ccc(C[C@@H](NC(=O)CCc2ccc(O)cc2)C(=O)N[C@@H](Cc2ccccc2)C(=O)N[C@@H](CCC(N)=O)C(=O)N[C@@H](CC(N)=O)C(=O)N[C@@H](CCCNC(=N)N)C(=O)N2CCC[C@H]2C(=O)N[C@@H](CCCCNC(=O)c2ccc3c(c2)C(=O)OC32c3ccc(N(C)C)cc3Oc3cc(N(C)C)ccc32)C(N)=O)cc1 | 10.15 | 8.92 | pKi (Vasopressin V1b receptor [1]): 7.57; pKi (Vasopressin V2 receptor [2]): 5.12 |
| COc1ccc(C[C@@H](NC(=O)Cc2ccc(O)cc2)C(=O)N[C@@H](Cc2ccccc2)C(=O)N[C@@H](CCC(N)=O)C(=O)N[C@@H](CC(N)=O)C(=O)N[C@@H](CCCN=C(N)N)C(=O)N2CCC[C@H]2C(=O)N[C@@H](CCCN=C(N)N)C(N)=O)cc1 (X1-[dY](Me)FQNRPR-NH2) | 10.10 | 8.57 | pKi (Vasopressin V2 receptor [3]): 6.86; pKi (Vasopressin V1b receptor [4]): 8.23 |
